Laboratory results taken from ChEMBL document CHEMBL1136741, “Role of the glycopeptide framework in the antibacterial activity of hydrophobic derivatives of glycopeptide antibiotics” (2003).
≈ marks a conversion by molar mass, not a printed value.

Key:
Enterococcus faecium [1] = assay: Antibacterial activity against glycopeptide resistant Enterococcus faecium 569 strain; assay type: functional
Method in brief: (§1)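 MIC by broth microdilution in Mueller Hinton broth following NCCLS procedures. Compounds were dissolved in 10% DMSO in water, then diluted in broth. Final DMSO was 1.28% at 128 µg/mL antibiotic down to 0.0013% at 0.13 µg/mL. Repeat determinations were usually identical and always within 2-fold.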

Enterococcus faecium [2] = assay: Antibacterial activity against glycopeptide susceptible Enterococcus faecium 568 strain; assay type: functional
Method in brief: (§2)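 MIC by broth microdilution in Mueller Hinton broth following NCCLS procedures. Compounds dissolved in 10% DMSO in water, then diluted in broth; test range 128 to 0.13 µg/mL, final DMSO 1.28% to 0.0013% accordingly. Repeat determinations usually identical and always within 2-fold. Strain 533 is a clinical isolate; strain 602 is a clinical S. haemoliticus isolate.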

Enterococcus faecalis [3] = assay: Antibacterial activity against glycopeptide resistant Enterococcus faecalis 560 strain; assay type: functional; method in brief: as §1
Enterococcus faecalis [4] = assay: Antibacterial activity against glycopeptide susceptible Enterococcus faecalis 559 strain; assay type: functional; method in brief: as §2
Staphylococcus aureus [5] = assay: Antibacterial activity against glycopeptide intermediate resistant Staphylococcus aureus 3797 strain; assay type: functional; method in brief: as §1
Staphylococcus aureus [6] = assay: Antibacterial activity against glycopeptide intermediate resistant Staphylococcus aureus 3798 strain; assay type: functional; method in brief: as §1
[7] = system: Staphylococcus epidermidis; assay: Antibacterial activity against Staphylococcus epidermis 533 strain; assay type: functional
[8] = system: Staphylococcus haemolyticus; assay: Antibacterial activity against Staphylococcus haemolyticus 602 strain

Compound	MIC (Enterococcus faecium [1]) [µg/mL]	MIC (Enterococcus faecium [2]) [µg/mL]	MIC (Enterococcus faecalis [3]) [µg/mL]	MIC (Enterococcus faecalis [4]) [µg/mL]	MIC (Staphylococcus aureus [5]) [µg/mL]	MIC (Staphylococcus aureus [6]) [µg/mL]	MIC [7] [µg/mL]	MIC [8] [µg/mL]
CCCCCCCCCCNC(=O)[C@H]1NC(=O)[C@H]2NC(=O)[C@H](NC(=O)[C@@H]3NC(=O)[C@H]4NC(=O)[C@@H](Cc5ccc(c(Cl)c5)Oc5cc3cc(c5O)Oc3ccc(cc3Cl)[C@H]2O)NC(=O)[C@H](N)c2ccc(O)c(c2)Oc2cc(O)cc4c2)c2ccc(O)c(c2)-c2c(O)cc(O)cc21	4 (≈ 2.99 µM)	0.25 (≈ 0.187 µM)	4 (≈ 2.99 µM)	0.5 (≈ 0.374 µM)	1 (≈ 0.747 µM)	1 (≈ 0.747 µM)	0.13 (≈ 0.0971 µM)	0.5 (≈ 0.374 µM)
CC(=O)N[C@@H]1[C@H](O[C@@H]2c3ccc(c(Cl)c3)Oc3cc(cc(Oc4ccc(C[C@@H](N)CO)cc4Cl)c3O)[C@@H](N)C(=O)N[C@H]3C(=O)N[C@@H]2C(=O)N[C@H](C(=O)O)c2cc(O)cc(O[C@H]4O[C@H](CO)[C@@H](O)[C@@H](O)[C@@H]4O)c2-c2cc3ccc2O)O[C@@H](CO)[C@@H](O)[C@@H]1O	> 128	32 (≈ 25.5 µM)	> 128	64 (≈ 51 µM)	> 64	> 64	64 (≈ 51 µM)	64 (≈ 51 µM)
N[C@H]1C(=O)N[C@@H]2Cc3ccc(c(Cl)c3)Oc3cc4cc(c3O)Oc3ccc(cc3Cl)[C@@H](O)[C@@H]3NC(=O)[C@H](NC(=O)[C@@H]4NC(=O)[C@@H](NC2=O)c2cc(O)cc(c2)Oc2cc1ccc2O)c1ccc(O)c(c1)-c1c(O)cc(O)cc1[C@@H](C(=O)NCc1ccc(-c2ccc(Cl)cc2)cc1)NC3=O	4 (≈ 2.86 µM)	0.25 (≈ 0.179 µM)	8 (≈ 5.72 µM)	0.25 (≈ 0.179 µM)	1 (≈ 0.715 µM)	1 (≈ 0.715 µM)	0.13 (≈ 0.0929 µM)	0.13 (≈ 0.0929 µM)
NC(=O)C[C@@H]1NC(=O)[C@H](N)[C@H](O)c2ccc(c(Cl)c2)Oc2cc3cc(c2O)Oc2ccc(cc2)[C@@H](O)[C@@H]2NC(=O)[C@H](NC(=O)[C@@H]3NC1=O)c1ccc(O)c(c1)-c1c(O)cc(O)cc1[C@@H](C(=O)NCc1ccc(-c3ccc(Cl)cc3)cc1)NC2=O	64 (≈ 54.1 µM)	32 (≈ 27.1 µM)	64 (≈ 54.1 µM)	64 (≈ 54.1 µM)	64 (≈ 54.1 µM)	64 (≈ 54.1 µM)	32 (≈ 27.1 µM)	64 (≈ 54.1 µM)
CN[C@H](CC(C)C)C(=O)N[C@H]1C(=O)N[C@@H](CC(N)=O)C(=O)N[C@H]2C(=O)N[C@H]3C(=O)N[C@H](C(=O)N[C@H](C(=O)O)c4cc(O)cc(O)c4-c4cc3ccc4O)[C@H](O)c3ccc(cc3)Oc3cc2cc(c3O)Oc2ccc(cc2Cl)[C@H]1O [EREMOMYCIN AGLYCON]	> 128	32 (≈ 28.8 µM)	> 128	16 (≈ 14.4 µM)	> 64	> 64	32 (≈ 28.8 µM)	16 (≈ 14.4 µM)
CN[C@H](CC(C)C)C(=O)N[C@H]1C(=O)N[C@@H](CC(N)=O)C(=O)N[C@H]2C(=O)N[C@H]3C(=O)N[C@H](C(=O)N[C@H](C(=O)O)c4cc(O)cc(O)c4-c4cc3ccc4O)[C@H](O[C@@H]3C[C@@](C)(N)[C@H](O)[C@@H](C)O3)c3ccc(cc3)Oc3cc2cc(c3O[C@H]2O[C@@H](CO)[C@H](O)[C@@H](O)[C@@H]2O[C@H]2C[C@](C)(N)[C@@H](O)[C@H](C)O2)Oc2ccc(cc2Cl)[C@H]1O [EREMOMYCIN]	> 128	0.25 (≈ 0.16 µM)	> 128	0.25 (≈ 0.16 µM)	8 (≈ 5.13 µM)	8 (≈ 5.13 µM)	0.25 (≈ 0.16 µM)	0.25 (≈ 0.16 µM)
N[C@H]1C(=O)N[C@@H]2Cc3ccc(c(Cl)c3)Oc3cc4cc(c3O)Oc3ccc(cc3Cl)[C@@H](O)[C@@H]3NC(=O)[C@H](NC(=O)[C@@H]4NC(=O)[C@@H](NC2=O)c2cc(O)cc(c2)Oc2cc1ccc2O)c1ccc(O)c(c1)-c1c(O)cc(O)cc1[C@@H](C(=O)O)NC3=O [TEICOPLANIN AGLYCON]	> 128	0.13 (≈ 0.108 µM)	> 128	0.13 (≈ 0.108 µM)	1 (≈ 0.834 µM)	1 (≈ 0.834 µM)	0.25 (≈ 0.209 µM)	0.25 (≈ 0.209 µM)
